Experimental data as given in ChEMBL document CHEMBL4325893, “Synthesis and antibacterial profiles of targeted triclosan derivatives” (2019).
Values after ≈ are worked out from the molar mass of the structure shown.

What was measured:
[1] = system: Aeromonas hydrophila; experiment: Antibacterial activity against Aeromonas hydrophila OCC 778 after 18 hrs; format: functional; settings: OCC 778, 18 h
In short: (§1)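 Broth microdilution in Nutrient Broth No. 2; stocks in ethanol diluted to 0.01–128 µg/ml (triclosan) or 0.25–256 µg/ml (glycosides). Overnight 37 °C NB2 cultures diluted 1 in 10^4 in saline and added to the dilutions. Incubation at 37 °C with agitation, OD read every 15 min; MIC is the lowest concentration preventing any OD rise after 18 h.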

[2] = system: Citrobacter freundii; experiment: Antibacterial activity against Citrobacter freundii OCC 851 after 18 hrs; format: functional; settings: OCC 851, 18 h; in short: as §1
[3] = system: Cronobacter sakazakii; experiment: Antibacterial activity against Cronobacter sakazakii 29544 after 18 hrs; format: functional; settings: Cronobacter sakazakii, 29544, 18 h; in short: as §1
[4] = system: Klebsiella aerogenes; experiment: Antibacterial activity against Enterobacter aerogenes ATCC 13048 after 18 hrs; format: functional; settings: ATCC 13048, 18 h; in short: as §1
[5] = Antibacterial activity against Enterobacter cloacae ATCC 13047 after 18 hrs; format: functional, Enterobacter cloacae subsp. cloacae; settings: ATCC 13047, 18 h; in short: as §1
[6] = system: Escherichia coli; experiment: Antibacterial activity against Escherichia coli ATCC 8739 after 18 hrs; format: functional; settings: ATCC 8739, 18 h; in short: as §1
[7] = system: Escherichia coli; experiment: Antibacterial activity against Escherichia coli ATCC 10536 after 18 hrs; format: functional; settings: ATCC 10536, 18 h; in short: as §1
[8] = system: Escherichia coli; experiment: Antibacterial activity against Escherichia coli ATCC 11775 after 18 hrs; format: functional; in short: as §1
[9] = system: Escherichia coli; experiment: Antibacterial activity against Escherichia coli ATCC 25922 after 18 hrs; format: functional; settings: ATCC 25922, 18 h; in short: as §1
[10] = system: Escherichia coli; experiment: Antibacterial activity against Escherichia coli ATCC 35218 after 18 hrs; format: functional; settings: ATCC 35218, 18 h; in short: as §1
[11] = system: Escherichia coli; experiment: Antibacterial activity against Escherichia coli 700728 after 18 hrs; format: functional; settings: Escherichia coli, 700728, 18 h; in short: as §1
[12] = system: Escherichia coli; experiment: Antibacterial activity against Escherichia coli NCTC 13216 after 18 hrs; format: functional; settings: NCTC 13216, 18 h; in short: as §1
[13] = system: Escherichia coli; experiment: Antibacterial activity against Escherichia coli OCC 122 after 18 hrs; format: functional; settings: OCC 122, 18 h; in short: as §1
[14] = system: Escherichia hermannii; experiment: Antibacterial activity against Escherichia hermannii 33650 after 18 hrs; format: functional; settings: Atlantibacter hermannii, 33650, 18 h; in short: as §1
[15] = system: Hafnia alvei; experiment: Antibacterial activity against Hafnia alvei 13337 after 18 hrs; format: functional; settings: Hafnia alvei, 13337, 18 h; in short: as §1
[16] = system: Klebsiella aerogenes; experiment: Antibacterial activity against Klebsiella aerogenes NCTC 8167 after 18 hrs; format: functional; settings: NCTC 8167, 18 h; in short: as §1
[17] = system: Klebsiella pneumoniae; experiment: Antibacterial activity against Klebsiella pneumoniae ATCC 10031 after 18 hrs; format: functional; settings: ATCC 10031, 18 h; in short: as §1
[18] = system: Proteus mirabilis; experiment: Antibacterial activity against Proteus mirabilis ATCC 12453 after 18 hrs; format: functional; settings: ATCC 12453, 18 h; in short: as §1
[19] = system: Proteus vulgaris; experiment: Antibacterial activity against Proteus vulgaris OCC 195 after 18 hrs; format: functional; settings: OCC 195, 18 h; in short: as §1
[20] = system: Pseudomonas aeruginosa; experiment: Antibacterial activity against Pseudomonas aeruginosa ATCC 27853 after 18 hrs; format: functional; settings: ATCC 27853, 18 h; in short: as §1
[21] = system: Klebsiella pneumoniae; experiment: Antibacterial activity against Klebsiella pneumoniae ATCC 13883 after 18 hrs; format: functional; settings: ATCC 13883, 18 h; in short: as §1
[22] = system: Citrobacter freundii; experiment: Antibacterial activity against Citrobacter freundii 8090 after 18 hrs; format: functional; settings: Citrobacter freundii, 8090, 18 h; in short: as §1
[23] = system: Serratia marcescens; experiment: Antibacterial activity against Serratia marcescens OCC 217 after 18 hrs; format: functional; settings: OCC 217, 18 h; in short: as §1
[24] = system: Bacillus cereus; experiment: Antibacterial activity against Bacillus cereus ATCC 14579 after 18 hrs; format: functional; settings: ATCC 14579, 18 h; in short: as §1
[25] = system: Bacillus subtilis; experiment: Antibacterial activity against Bacillus subtilis NCTC 10073 after 18 hrs; format: functional; settings: NCTC 10073, 18 h; in short: as §1
[26] = system: Enterococcus faecalis; experiment: Antibacterial activity against Enterococcus faecalis ATCC 29212 after 18 hrs; format: functional; settings: ATCC 29212, 18 h; in short: as §1
[27] = system: Enterococcus faecalis; experiment: Antibacterial activity against Enterococcus faecalis ATCC 33186 after 18 hrs; format: functional; settings: ATCC 33186, 18 h; in short: as §1
[28] = system: Enterococcus faecium; experiment: Antibacterial activity against Enterococcus faecium ATCC 19434 after 18 hrs; format: functional; settings: ATCC 19434, 18 h; in short: as §1

MIC [1]: 256 µg/mL (≈ 567 µM)
MIC [2]: 4 µg/mL (≈ 8.86 µM)
MIC [3]: 8 µg/mL (≈ 17.7 µM)
MIC [4]: 8 µg/mL (≈ 17.7 µM)
MIC [5]: 1 µg/mL (≈ 2.21 µM)
MIC [6]: 2 to 8 µg/mL (≈ 4.43 to 17.7 µM)
MIC [7]: 2 to 8 µg/mL (≈ 4.43 to 17.7 µM)
MIC [8]: 2 to 8 µg/mL (≈ 4.43 to 17.7 µM)
MIC [9]: 2 to 8 µg/mL (≈ 4.43 to 17.7 µM)
MIC [10]: 2 to 8 µg/mL (≈ 4.43 to 17.7 µM)
MIC [11]: 2 to 8 µg/mL (≈ 4.43 to 17.7 µM)
MIC [12]: 2 to 8 µg/mL (≈ 4.43 to 17.7 µM)
MIC [13]: 2 to 8 µg/mL (≈ 4.43 to 17.7 µM)
MIC [14]: 1 µg/mL (≈ 2.21 µM)
MIC [15]: 1 µg/mL (≈ 2.21 µM)
MIC [16]: 2 µg/mL (≈ 4.43 µM)
MIC [17]: 1 µg/mL (≈ 2.21 µM)
MIC [18]: 2 µg/mL (≈ 4.43 µM)
MIC [19]: 4 µg/mL (≈ 8.86 µM)
MIC [20]: > 256 µg/mL
MIC [21]: 1 µg/mL (≈ 2.21 µM)
MIC [22]: 4 µg/mL (≈ 8.86 µM)
MIC [23]: > 256 µg/mL
MIC [24]: 128 µg/mL (≈ 283 µM)
MIC [25]: 32 µg/mL (≈ 70.8 µM)
MIC [26]: 128 µg/mL (≈ 283 µM)
MIC [27]: 128 µg/mL (≈ 283 µM)
MIC [28]: 256 µg/mL (≈ 567 µM)
Structure (SMILES): OC[C@H]1O[C@H](Oc2cc(Cl)ccc2Oc2ccc(Cl)cc2Cl)[C@H](O)[C@@H](O)[C@@H]1O
